Screening results from PubChem BioAssay.
This is a sample that favours compounds with a hit; in the whole collection about 7.1% have one here.
HCT116 PTEN-null: suppresses growth of cells with PTEN deletion. hit rate 1.2% among 140,000. HCT116 PTEN-null viability, CellTiter-Glo, 60 h; active compounds read low. viability, % at 10 µM;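 active means viability at or below a set limit, 4 SD under the median of all tested compounds, cut at about 3.7% in these data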;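 further: PTEN knockout HCT116 line with beta catenin targeted HCT116 as companion control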
Lung fibro prol: blocks proliferation of human lung fibroblasts | LL 47 human lung fibroblast viability, ATP luminescence; active compounds read low | viability, % at 10 µM | hit rate 1.1% among 85,000;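 active means viability at or below 50% in the single dose screen; inactive means viability above 50%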;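 further: compound exposure lasted 72 h before the ATP readout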
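Test system: LL 47 human lung fibroblasts; Quantity: 1,150 cells/well; Buffer or medium: IMEM plus 15% FBS; Dosing: tenfold compound dosing solution, DMSO at 0.1%; Timing: overnight cell rest, 72 h compound treatment at 37 °C; Detection: ATP-based CellTiter-Glo luminescent readout; Read-out basis: viability percentage against median untreated-cell control; Controls: cell-only wells, no compound.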
H69AR growth 86K: blocks growth of human H69AR lung tumor cells; H69AR lung tumor viability, ATP luminescence, 72 h; active compounds read low; hit rate 6% among 85,000; viability, % at 10 µM; AID 598;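 active means viability at or below 40%; inactive means viability above 40%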;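 further: multidrug resistant small cell line overexpressing MRP-1 efflux transporter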
HCT116 bCat-KO: beta-catenin-lacking colon tumor cell growth suppression; HCT116 beta-catenin knockout viability, CellTiter-Glo, 60 h; active compounds read low; viability, % at 10 µM; hit rate 1.5% among 140,000; AID 818;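 active means viability at or under a set limit, the compound median less 4 SD, cut at about 6% in these data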
HUVEC inhibit: human endothelial cell proliferation inhibition; HUVEC proliferation, CellTiter-Glo luminescence, 72 h; active compounds read low; viability, % at 10 µM (by protocol); hit rate 1.1% among 86,000;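 active means viability at or below 30%; inactive means viability above 30%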
Cav3 T inh: inhibitors of human Cav3.2 T-type calcium channel | O95180 | Cav3.2-expressing cells, Fluo-4 calcium fluorescence FDSS; active compounds read low | B-score at 10 µM | hit rate 4% among 100,000;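 active means single-dose well whose peak fluorescence ratio is a statistical outlier from its plate by either plate-standardised score or position-corrected B-score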
A number is an active result.

`Cc1ccc(CN2CCc3c(OCC(=O)Nc4cc(C)ccc4C)cccc3C2=O)cc1` gave HCT116 PTEN-null inactive and HCT116 bCat-KO inactive.
COc1cccc(C(=O)NC(=S)N2CCN(c3ccc(C(F)(F)F)cc3[N+](=O)[O-])CC2)c1 was read as HCT116 PTEN-null inactive and HCT116 bCat-KO inactive.
Screening CNc1ccc(/C=C/C(=O)c2ccc(C)cc2)cc1[N+](=O)[O-] returned HCT116 PTEN-null inactive and HCT116 bCat-KO inactive.
For Cn1nc(CC(=O)NCc2cccc3ccccc23)c2ccccc2c1=O the results were HCT116 PTEN-null inactive, Lung fibro prol inactive, H69AR growth 86K 33.5, HCT116 bCat-KO inactive, HUVEC inhibit inactive and Cav3 T inh inactive.
For CCCN(c1nc(C)cc(OC)n1)S(=O)(=O)c1ccccc1 the results were HCT116 PTEN-null inactive, Lung fibro prol inactive, H69AR growth 86K inactive, HCT116 bCat-KO inactive, HUVEC inhibit inactive and Cav3 T inh -4.75.
For COc1cccc(CNC(=O)Cn2c(=O)oc3ccccc32)c1OC the results were HCT116 PTEN-null inactive, Lung fibro prol inactive, H69AR growth 86K inactive, HCT116 bCat-KO inactive, HUVEC inhibit inactive and Cav3 T inh inactive.
`CCCCOC(=O)CSC1=C(C#N)C(c2ccc3c(c2)OCO3)CC(=O)N1` (centres undefined) gave HCT116 PTEN-null inactive, Lung fibro prol inactive, H69AR growth 86K inactive, HCT116 bCat-KO inactive, HUVEC inhibit inactive and Cav3 T inh inactive.
For C=CCNC(=O)c1ccccc1NC(=O)c1ccccc1C the results were HCT116 PTEN-null 1.0, Lung fibro prol inactive, H69AR growth 86K inactive, HCT116 bCat-KO 0.8, HUVEC inhibit inactive and Cav3 T inh inactive.
Cc1cccc(NC(=O)CSc2nnc([C@@H]3CCCN3C(=O)OC(C)(C)C)o2)c1C was read as HCT116 PTEN-null inactive, Lung fibro prol inactive, H69AR growth 86K 1.4, HCT116 bCat-KO inactive, HUVEC inhibit inactive and Cav3 T inh inactive.
Oc1c(N=Nc2ccccn2)ccc2ccccc12 was read as HCT116 PTEN-null 2.0, HCT116 bCat-KO 1.8 and Cav3 T inh inactive.
`Cc1cc(=O)oc2cc(OC(=O)CCCCCN3C(=O)c4ccccc4C3=O)ccc12` gave HCT116 PTEN-null inactive and HCT116 bCat-KO inactive.
For COc1ccc(-c2nnc(SCC(=O)c3[nH]c(C)c(C(C)=O)c3C)o2)cc1 the results were HCT116 PTEN-null inactive, Lung fibro prol inactive, H69AR growth 86K 5.3, HCT116 bCat-KO inactive, HUVEC inhibit inactive and Cav3 T inh inactive.
`Cn1c(N2CCN(C(=O)NCc3ccccc3)CC2)nc2ccccc21` gave HCT116 PTEN-null inactive, Lung fibro prol inactive, H69AR growth 86K inactive, HCT116 bCat-KO inactive, HUVEC inhibit inactive and Cav3 T inh inactive.
Screening COc1ccc(/C=C/c2nnc(NC(=O)CSc3ccc(Cl)cc3)s2)cc1 returned HCT116 PTEN-null inactive and HCT116 bCat-KO inactive.
Screening CC(C)COc1cccc(C(=O)NC(=S)NCc2cccnc2)c1 returned HCT116 PTEN-null inactive and HCT116 bCat-KO inactive.
`Cc1cc(C)c2c(n1)nn1c(NCCN3CCOCC3)cc(C)nc21` gave HCT116 PTEN-null inactive, Lung fibro prol inactive, H69AR growth 86K inactive, HCT116 bCat-KO inactive, HUVEC inhibit inactive and Cav3 T inh inactive.
`CCOc1ccccc1N1CCN(C(=O)Nc2ccc(F)c(Cl)c2)CC1` gave HCT116 PTEN-null inactive, Lung fibro prol inactive, H69AR growth 86K inactive, HCT116 bCat-KO inactive, HUVEC inhibit inactive and Cav3 T inh -4.1.
CN1C(=O)C2(c3ccccc31)N(C)CC(c1ccccc1)C21SC(=S)N(Cc2ccco2)C1=O (centres undefined) was read as HCT116 PTEN-null inactive, Lung fibro prol inactive, H69AR growth 86K inactive, HCT116 bCat-KO inactive, HUVEC inhibit inactive and Cav3 T inh inactive.
Screening CCN(CC)S(=O)(=O)c1ccc(C(=O)Nc2ncn(Cc3ccccc3)n2)cc1 returned HCT116 PTEN-null inactive, HCT116 bCat-KO inactive and Cav3 T inh inactive.
`COc1cccc(NCc2cc(=O)oc3cc(-c4ccccc4)c(O)cc23)c1` gave HCT116 PTEN-null inactive and HCT116 bCat-KO inactive.
For Cc1ccc(C(=O)Nn2cnc3scc(-c4cccs4)c3c2=O)c(O)c1 the results were HCT116 PTEN-null inactive, HCT116 bCat-KO inactive and Cav3 T inh -3.46.
CCOC(=O)c1c(-c2ccccc2)oc2cc(CN(C)C)c(O)c(CN(C)C)c12 was read as Lung fibro prol inactive, H69AR growth 86K 10 and HUVEC inhibit 9.3.
`CCOC(=O)CSc1nnc(CNc2ccc(Cl)cc2)n1Cc1ccccc1` gave HCT116 PTEN-null inactive, Lung fibro prol inactive, H69AR growth 86K inactive, HCT116 bCat-KO inactive, HUVEC inhibit inactive and Cav3 T inh inactive.
`Cc1cc(=O)oc2cc(OCc3ccc(C(=O)OCC(=O)Nc4ccccc4OC(F)F)cc3)ccc12` gave HCT116 PTEN-null inactive and HCT116 bCat-KO inactive.
Screening N#Cc1cc2c(nc1SCC(=O)Nc1sc3c(c1C#N)CCC3)CCCCCC2 returned HCT116 PTEN-null inactive, Lung fibro prol inactive, H69AR growth 86K 11, HCT116 bCat-KO inactive, HUVEC inhibit inactive and Cav3 T inh inactive.
`Cc1cccc(N2C(=N)SCC2=O)c1C` gave HCT116 PTEN-null inactive and HCT116 bCat-KO inactive.
For O=C(N/N=C/c1ccccc1OC(=O)c1ccc2c(c1)OCO2)c1cccc(F)c1 the results were HCT116 PTEN-null 3.4 and HCT116 bCat-KO 5.0.
Cc1ccc(-n2nc(C)c3c(C)c(CCC(=O)NCc4ccccc4)c(C)nc32)cc1 was read as HCT116 PTEN-null inactive, Lung fibro prol inactive, H69AR growth 86K 32.2, HCT116 bCat-KO inactive, HUVEC inhibit inactive and Cav3 T inh inactive.
`CC1(C)Cc2c(c(N3CCOCC3)nc3snc(Br)c23)CO1` gave HCT116 PTEN-null inactive, Lung fibro prol inactive, H69AR growth 86K 19, HCT116 bCat-KO inactive, HUVEC inhibit inactive and Cav3 T inh inactive.
Screening Cc1cc(NC(=O)c2c(F)cccc2F)n(-c2nc3ccccc3[nH]2)n1 returned HCT116 PTEN-null inactive, Lung fibro prol inactive, H69AR growth 86K 36, HCT116 bCat-KO inactive, HUVEC inhibit inactive and Cav3 T inh inactive.
Screening COC(=O)CSc1nc2ccc(NC(=O)CSc3nnnn3Cc3ccccc3)cc2s1 returned HCT116 PTEN-null inactive, Lung fibro prol 31, H69AR growth 86K inactive, HCT116 bCat-KO inactive, HUVEC inhibit inactive and Cav3 T inh inactive.
`COC(=O)c1c(NC(=O)CC2Nc3ccccc3NC2=O)sc(C)c1C` (centres undefined) gave HCT116 PTEN-null 1.9, HCT116 bCat-KO 1.6 and Cav3 T inh inactive.
For CCN(CC)S(=O)(=O)c1ccc(NC(=O)C2CCCN(C(=O)c3ccc(Cl)cc3)C2)cc1 (centres undefined) the results were HCT116 PTEN-null inactive and HCT116 bCat-KO inactive.
